Measured values taken from ChEMBL document CHEMBL2029239, “Identification, design and biological evaluation of bisaryl quinolones targeting Plasmodium falciparum type II NADH:quinone oxidoreductase (PfNDH2)” (J Med Chem, 2012).

Assays:
Plasmodium falciparum [1] = assay: Antimalarial activity against blood stage forms of Plasmodium falciparum 3D7; type: functional, organism-based
[2] = Inhibition of Plasmodium falciparum recombinant NDH2 expressed in Escherichia coli F571 using decyclubiquinone as substrate at 1 min by spectrophotometry
Plasmodium falciparum [3] = assay: Antimalarial activity against atoquinone-resistant Plasmodium falciparum TM90C2B; type: functional, organism-based
[4] = Inhibition of Plasmodium falciparum cytochrome b-c1 complex using decylubiquinol as substrate by spectrophotometry
Plasmodium falciparum [5] = assay: Antimalarial activity against chloroquine-resistant Plasmodium falciparum W2; type: functional, organism-based
Plasmodium berghei [6] = assay: Antimalarial activity against Plasmodium berghei infected in CD1 mouse assessed as decrease in parasitemia at 20 mg/kg, po administered using Na2CO3 vehicle measured on day 4 relative to control; type: functional; parameters: scale not given: the % may be the effect or the level left
How it was run: (§1)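 Peters' standard 4-day suppressive test in male CD-1 mice infected with Plasmodium berghei by intraperitoneal injection. Compound given orally at 20 mg/kg, with 5 mice per group. Read-out is % parasite clearance on day 4. Vehicles were SSV (often as suspensions), DET (fully dissolved) or sodium carbonate solution, as specified in each line.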

Plasmodium berghei [7] = assay: Antimalarial activity against Plasmodium berghei infected in CD1 mouse assessed as decrease in parasitemia at 20 mg/kg, po administered using standard suspension vehicle measured on day 4 relative to control; type: functional; parameters: scale not given: the % may be the effect or the level left; how it was run: as §1
Plasmodium berghei [8] = assay: Antimalarial activity against Plasmodium berghei infected in CD1 mouse assessed as decrease in parasitemia at 20 mg/kg, po administered using 5% DMSO and 5% EtOH in tetraglycol vehicle measured on day 4 relative to control; type: functional; parameters: scale not given: the % may be the effect or the level left; how it was run: as §1

| IC50 (Plasmodium falciparum [1]) [nM] | Structure (SMILES) | IC50 [2] [nM] | IC50 (Plasmodium falciparum [3]) [nM] | also measured |
| --- | --- | --- | --- | --- |
| > 1000 | COc1ccc(-c2cc(=O)c3ccccc3[nH]2)cc1 | – | – | – |
| 91 | O=c1c(-c2ccc(Oc3ccc(OC(F)(F)F)cc3)cc2)c(CO)[nH]c2ccccc12 | > 56000 | – | – |
| 752 | Cc1c(-c2ccc(C(F)(F)F)cc2)[nH]c2ccccc2c1=O | 88.5 | – | – |
| > 1000 | Cc1c(-c2ccc(OC(F)(F)F)cc2)[nH]c2ccccc2c1=O | – | – | – |
| > 1000 | Cc1c(-c2ccc(C(F)(F)F)cc2)[nH]c2ncccc2c1=O | – | – | – |
| > 1000 | Cc1c(-c2ccc(OC(F)(F)F)cc2)[nH]c2ncccc2c1=O | – | – | – |
| > 1000 | COc1ccc(-c2[nH]c3ncccc3c(=O)c2C)cc1 | – | – | – |
| > 1000 | Cc1c(-c2ccc(Br)cc2)[nH]c2ncccc2c1=O | – | – | – |
| 579 | O=c1cc(-c2ccc(C(F)(F)F)cc2)[nH]c2ccccc12 | 52.9 | – | – |
| 675 | O=c1cc(-c2ccc(OC(F)(F)F)cc2)[nH]c2ccccc12 | 47.9 | – | – |
| > 1000 | O=c1cc(-c2ccc(O)cc2)[nH]c2ccccc12 | – | – | – |
| 513 | O=c1c(Cl)c(-c2ccc(OC(F)(F)F)cc2)[nH]c2ccccc12 | 253 | – | – |
| 560 | COc1ccc(-c2[nH]c3ccccc3c(=O)c2Cl)cc1 | 1670 | – | – |
| 654 | Cc1c(-c2ccc(Cc3ccc(OC(F)(F)F)cc3)cc2)[nH]c2ccc(C(F)(F)F)cc2c1=O | – | – | – |
| 212 | Cc1c(-c2ccc(Cc3ccc(OC(F)(F)F)cc3)cc2)[nH]c2cc(C(F)(F)F)ccc2c1=O | – | – | – |
| 70 | Cc1c(-c2ccc(Cc3ccc(OC(F)(F)F)cc3)cc2)[nH]c2cc(F)c(Cl)cc2c1=O | – | – | – |
| 38 | Cc1c(-c2ccc(Cc3ccc(OC(F)(F)F)cc3)cc2)[nH]c2cc(Cl)c(F)cc2c1=O | – | – | – |
| 664 | COc1cccc2[nH]c(-c3ccc(Cc4ccc(OC(F)(F)F)cc4)cc3)c(C)c(=O)c12 | – | – | – |
| 465 | COc1ccc2[nH]c(-c3ccc(Cc4ccc(OC(F)(F)F)cc4)cc3)c(C)c(=O)c2c1 | – | – | – |
| 381 | COc1cccc2c(=O)c(C)c(-c3ccc(Cc4ccc(OC(F)(F)F)cc4)cc3)[nH]c12 | – | – | – |
| – | Cc1c(-c2ccc(Cc3ccc(F)cc3)cc2)[nH]c2cc(Cl)ccc2c1=O | 196 | – | – |

| IC50 (Plasmodium falciparum [1]) [nM] | Structure (SMILES) | IC50 [2] [nM] | IC50 (Plasmodium falciparum [3]) [nM] | also measured |
| --- | --- | --- | --- | --- |
| 30 | Cc1c(-c2ccc(Cc3ccc(OC(F)(F)F)cc3)cc2F)[nH]c2cc(Cl)ccc2c1=O | – | – | – |
| 465 | Cc1c(-c2ccc(Cc3ccc(OC(F)(F)F)cc3)cc2)[nH]c2ccc(O)cc2c1=O | – | – | – |
| 139 | Cc1c(-c2ccc(Cc3ccc(OC(F)(F)F)cc3)cc2)[nH]c2cc(O)ccc2c1=O | – | – | – |
| 819 | Cc1c(-c2ccc(Cc3ccc(OC(F)(F)F)cc3)cc2)[nH]c2c(O)cccc2c1=O | – | – | – |
| 408 | CC(=O)Oc1cccc2c(=O)c(C)c(-c3ccc(Cc4ccc(OC(F)(F)F)cc4)cc3)[nH]c12 | – | – | – |
| 506 | Cc1c(-c2ccc(Cc3ccc(F)cc3)cc2)[nH]c2ncccc2c1=O | – | – | – |
| 28 | O=c1cc(-c2ccc(Cc3ccc(OC(F)(F)F)cc3)cc2)[nH]c2cc(Cl)c(Cl)cc12 | 173 | – | – |
| 39 | COc1cc2[nH]c(-c3ccc(Cc4ccc(OC(F)(F)F)cc4)cc3)cc(=O)c2cc1F | – | – | – |
| 430 | O=c1cc(-c2ccc(Cc3ccc(OC(F)(F)F)cc3)cc2)[nH]c2ccc(N3CCNCC3)cc12 | – | – | – |
| 443 | O=c1cc(-c2ccc(Cc3ccc(OC(F)(F)F)cc3)cc2)[nH]c2cc(N3CCNCC3)ccc12 | – | – | – |
| 272 | COC(=O)c1ccc(Cc2ccc(-c3cc(=O)c4ccccc4[nH]3)cc2)cc1 | 19 | – | – |
| > 1000 | O=c1cc(-c2ccc(Cc3ccc(OC(F)(F)F)cc3)cc2)[nH]c2cc(O)c(F)cc12 | – | – | – |
| > 1000 | O=c1cc(-c2ccc(Cc3ccc(CO)cc3)cc2)[nH]c2ccccc12 | – | – | – |
| 797 | O=c1c(-c2ccc(Oc3ccc(OC(F)(F)F)cc3)cc2)c[nH]c2ccccc12 | – | – | – |
| 200 | O=c1c(CO)c(-c2ccc(Oc3ccc(OC(F)(F)F)cc3)cc2)[nH]c2cc(Cl)ccc12 | – | – | – |
| > 1000 | Cc1c(-c2ccc(Oc3ccc(OCCN4CCOCC4)cc3)cc2)[nH]c2ccccc2c1=O | – | – | – |
| 719 | Cc1c(-c2ccc(Oc3cccc(OCCN4CCOCC4)c3)cc2)[nH]c2ccccc2c1=O | – | – | – |
| 355 | Cc1c(-c2ccc(Cc3cccc(OCCN4CCOCC4)c3)cc2)[nH]c2ccccc2c1=O | 279 | – | – |
| – | Cc1c(-c2ccc(Cc3ccc(OC(F)(F)F)cc3)cc2)nc2cc(Cl)ccc2c1OP(=O)(O)O | – | – | Activity (Plasmodium berghei [6]): 100% |
| – | Cc1c(-c2ccc(Cc3ccc(OC(F)(F)F)cc3)cc2)nc2cc(Cl)ccc2c1OC(=O)N1CCOCC1 | – | – | Activity (Plasmodium berghei [6]): 100% |
| – | O=C1C(O)=C([C@H]2CC[C@H](c3ccc(Cl)cc3)CC2)C(=O)c2ccccc21 [ATOVAQUONE] | – | – | Activity (Plasmodium berghei [7]): 100%; Activity (Plasmodium berghei [8]): 100% |

| Structure (SMILES) | IC50 (Plasmodium falciparum [1]) [nM] | IC50 [2] [nM] | IC50 (Plasmodium falciparum [3]) [nM] | also measured |
| --- | --- | --- | --- | --- |
| Cc1c(-c2ccc(Cc3ccccc3)cc2)[nH]c2ccccc2c1=O | 107 | 27.4 | 416 | – |
| Cc1c(-c2cccc(Cc3ccc(OC(F)(F)F)cc3)c2)[nH]c2ccccc2c1=O | 26 | 50 | 65 | IC50 [4]: 219 nM |
| Cc1c(-c2ccc(Cc3ccc(F)cc3)cc2)[nH]c2ccccc2c1=O | 83 | < 1 | 273 | IC50 [4]: 25.5 nM |
| COc1ccc(Cc2ccc(-c3[nH]c4ccccc4c(=O)c3C)cc2)cc1 | 37 | 113 | 577 | – |
| COc1ccc2c(=O)c(C)c(-c3ccc(Cc4ccc(OC(F)(F)F)cc4)cc3)[nH]c2c1 | 8 | – | – | IC50 (Plasmodium falciparum [5]): 13 nM |
| Cc1c(-c2cccc(Cc3ccc(OC(F)(F)F)cc3)c2)[nH]c2ccc(Cl)cc2c1=O | 8.4 | – | 31 | – |
| Cc1c(-c2cccc(Cc3ccc(OC(F)(F)F)cc3)c2)[nH]c2cc(Cl)ccc2c1=O | 34 | – | 94 | – |
| Cc1c(-c2ccc(Oc3ccc(Cl)cc3)cc2)[nH]c2ccccc2c1=O | 230 | 36 | 797 | – |
| Cc1c(-c2ccc(Cc3ccc(OC(F)(F)F)cc3)cc2)[nH]c2ncccc2c1=O | 407 | 97 | 1880 | – |
| Cc1c(-c2ccc(Cc3ccc(OC(F)(F)F)cc3)cc2)[nH]c2cc(F)ccc2c1=O | 69 | 12.1 | 191 | – |
| Cc1c(-c2ccc(Cc3ccc(OC(F)(F)F)cc3)cc2)[nH]c2cc(F)c(F)cc2c1=O | 24 | 30.9 | 207 | – |
| O=c1cc(-c2ccc(Cc3ccc(OC(F)(F)F)cc3)cc2)[nH]c2ccccc12 | 48 | 6.2 | 251 | IC50 [4]: 13.9 nM; IC50 (Plasmodium falciparum [5]): 36 nM |
| O=c1cc(-c2ccc(Cc3ccc(OC(F)(F)F)cc3)cc2)[nH]c2cc(F)c(F)cc12 | 16 | – | 626 | – |
| O=c1c(Cl)c(-c2ccc(Cc3ccc(OC(F)(F)F)cc3)cc2)[nH]c2ccccc12 | 19 | 137 | 328 | IC50 (Plasmodium falciparum [5]): 22 nM |
| Cc1[nH]c2ccccc2c(=O)c1-c1ccc(Cc2ccc(OC(F)(F)F)cc2)cc1 | 36 | 492 | – | IC50 (Plasmodium falciparum [5]): 42 nM |
| Cc1[nH]c2ccccc2c(=O)c1-c1ccc(Oc2ccc(OC(F)(F)F)cc2)cc1 | 10 | 190 | – | IC50 (Plasmodium falciparum [5]): 34 nM |
| CCOC(=O)c1c(-c2ccc(Cc3ccc(OC(F)(F)F)cc3)cc2)[nH]c2ccccc2c1=O | 39.6 | 268 | 1400 | – |
| CCOC(=O)c1c(-c2ccc(Cc3ccc(OC(F)(F)F)cc3)cc2)[nH]c2cc(Cl)ccc2c1=O | 26 | – | 92 | – |
| O=c1c(CO)c(-c2ccc(Cc3ccc(OC(F)(F)F)cc3)cc2)[nH]c2cc(Cl)ccc12 | 63 | – | 330 | – |
| CCOC(=O)Oc1c(C)c(-c2ccc(Cc3ccc(OC(F)(F)F)cc3)cc2)nc2ccccc12 | 27 | – | 6.8 | – |
| CCOC(=O)Oc1c(-c2ccc(Cc3ccc(OC(F)(F)F)cc3)cc2)c(C)nc2ccccc12 | 27 | – | 224 | – |
| CCOC(=O)Oc1c(C)c(-c2ccc(Oc3ccc(OC(F)(F)F)cc3)cc2)nc2ccccc12 | 60 | – | 406 | – |
| Cc1c(-c2ccc(Cc3ccc(OC(F)(F)F)cc3)cc2)n(O)c2ccccc2c1=O | 22 | 55.2 | 217 | IC50 (Plasmodium falciparum [5]): 8 nM |
| Cc1c(-c2ccc(Cc3ccc(OC(F)(F)F)cc3)cc2)n(O)c2cc(Cl)ccc2c1=O | 149 | – | > 1000 | – |
| Cc1c(-c2ccc(Cc3ccc(OC(F)(F)F)cc3)cc2)c(=O)c2ccccc2n1O | 175 | 13.5 | 670 | – |
| O=c1cc(-c2ccc(Cc3ccc(OC(F)(F)F)cc3)cc2)n(O)c2ccccc12 | 263 | 71 | 403 | – |
| Cc1c(-c2ccc(Oc3ccc(OC(F)(F)F)cc3)cc2)n(O)c2ccccc2c1=O | 35 | 108 | 566 | – |
